Results as given in ChEMBL document CHEMBL4229344 (Eur J Med Chem, 2018).

Experiments:
[1] = target: cGMP-dependent protein kinase 1 (Homo sapiens) (UniProt Q13976); experiment: Binding affinity to wild-type human partial length PRKG1 (L339 to F686 residues) expressed in bacterial expression system assessed as residual binding level at 1 uM by Kinomescan method relative to control
[2] = target: Tyrosine-protein kinase Fyn (Homo sapiens) (UniProt P06241); experiment: Binding affinity to wild-type human partial length FYN (T243 to L534 residues) expressed in bacterial expression system assessed as residual binding level at 1 uM by Kinomescan method relative to control
Outline: (§1)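 Kinome-wide competition binding screen against a panel of 468 purified kinases/mutants, with the test compound at a single concentration of 1 μM. Read-out is the relative binding activity of each kinase in the presence of compound.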

[3] = target: Testis-specific serine/threonine-protein kinase 1 (Homo sapiens) (UniProt Q9BXA7); experiment: Binding affinity to wild-type human full length TSSK1B (M1 to Q367 residues) expressed in bacterial expression system assessed as residual binding level at 1 uM by Kinomescan method relative to control
Outline: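 Single-concentration KINOMEscan (DiscoverX) binding screen at 1 μM against a panel of 468 purified kinases and mutants. The read-out is binding relative to control.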

[4] = target: Cyclin-dependent kinase-like 1 (Homo sapiens) (UniProt Q00532); experiment: Binding affinity to wild-type human full length CDKL1 (M1 to I358 residues) expressed in mammalian expression system assessed as residual binding level at 1 uM by Kinomescan method relative to control
Outline: (§2)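 Single-concentration (1 μM) competition-binding screen run by KINOMEscan against a panel of 468 purified kinases and mutants. The read-out is the relative binding activity of the test compound to each kinase.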

[5] = target: Wee1-like protein kinase (Homo sapiens) (UniProt P30291); experiment: Binding affinity to wild-type human partial length WEE1 (M291 to K575 residues) expressed in bacterial expression system assessed as residual binding level at 1 uM by Kinomescan method relative to control
Outline: (§3)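 KINOMEscan competition binding against a panel of 468 purified kinases/mutants, compound tested at 1 μM; readout is relative binding activity versus control.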

[6] = target: High affinity nerve growth factor receptor (Homo sapiens) (UniProt P04629); experiment: Binding affinity to wild-type human partial length TRKA (G475 to G790 residues) expressed in mammalian expression system assessed as residual binding level at 1 uM by Kinomescan method relative to control
[7] = target: Death-associated protein kinase 1 (Homo sapiens) (UniProt P53355); experiment: Binding affinity to wild-type human partial length DAPK1 (M1 to F296 residues) expressed in bacterial expression system assessed as residual binding level at 1 uM by Kinomescan method relative to control
[8] = system: Phosphatidylinositol 4,5-bisphosphate 3-kinase catalytic subunit alpha isoform (Homo sapiens), P42336 [E545A]; experiment: Binding affinity to human partial length PIK3CA E545A mutant (R108 to N1068 residues) expressed in mammalian expression system assessed as residual binding level at 1 uM by Kinomescan method relative to control
Outline: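 Kinome-wide single-concentration binding screen (KINOMEscan) at 1 μM against a panel of 468 purified kinases and mutants. Read-out is relative binding of each kinase compared with control. Selectivity across the panel was summarised as an S(10) score.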

[9] = target: Phosphatidylinositol 4,5-bisphosphate 3-kinase catalytic subunit delta isoform (Homo sapiens) (UniProt O00329); experiment: Binding affinity to wild-type human partial length PIK3CD (R108 to Q1044 residues) expressed in mammalian expression system assessed as residual binding level at 1 uM by Kinomescan method relative to control
[10] = target: Epidermal growth factor receptor (Homo sapiens) (UniProt P00533); experiment: Binding affinity to wild-type human partial length EGFR (R669 to V1011 residues) expressed in bacterial expression system assessed as residual binding level at 1 uM by Kinomescan method relative to control
[11] = target: Mitogen-activated protein kinase 3 (Homo sapiens) (UniProt P27361); experiment: Binding affinity to wild-type human full length ERK1 (M1 to P379 residues) expressed in bacterial expression system assessed as residual binding level at 1 uM by Kinomescan method relative to control; outline: as §2
[12] = target: CDK4/Cyclin D3 (Homo sapiens) (UniProt P11802+P30281); experiment: Binding affinity to wild-type human full length CDK4/cyclinD3 (M1 to E303 residues) expressed in mammalian expression system assessed as residual binding level at 1 uM by Kinomescan method relative to control; outline: as §2
[13] = target: Rho-associated protein kinase 2 (Homo sapiens) (UniProt O75116); experiment: Binding affinity to wild-type human partial length ROCK2 (M1 to T431 residues) expressed in mammalian expression system assessed as residual binding level at 1 uM by Kinomescan method relative to control
[14] = target: Serine/threonine-protein kinase PAK 2 (Homo sapiens) (UniProt Q13177); experiment: Binding affinity to wild-type human partial length PAK2 (P151 to R525 residues) expressed in bacterial expression system assessed as residual binding level at 1 uM by Kinomescan method relative to control; outline: as §3
[15] = target: Serine/threonine-protein kinase DCLK3 (Homo sapiens) (UniProt Q9C098); experiment: Binding affinity to wild-type human partial length DCAMKL3 (E140 to V628 residues) expressed in bacterial expression system assessed as residual binding level at 1 uM by Kinomescan method relative to control; outline: as §1
[16] = target: Muscle, skeletal receptor tyrosine-protein kinase (Homo sapiens) (UniProt O15146); experiment: Binding affinity to wild-type human partial length MUSK (M553 to V869 residues) expressed in bacterial expression system assessed as residual binding level at 1 uM by Kinomescan method relative to control
[17] = target: Ephrin type-A receptor 7 (Homo sapiens) (UniProt Q15375); experiment: Binding affinity to wild-type human partial length EPHA7 (Y608 to S912 residues) expressed in bacterial expression system assessed as residual binding level at 1 uM by Kinomescan method relative to control
[18] = target: Cyclin-G-associated kinase (Homo sapiens) (UniProt O14976); experiment: Binding affinity to wild-type human partial length GAK (G13 to Y338 residues) expressed in bacterial expression system assessed as residual binding level at 1 uM by Kinomescan method relative to control; outline: as §1
[19] = target: Serine/threonine-protein kinase 36 (Homo sapiens) (UniProt Q9NRP7); experiment: Binding affinity to wild-type human partial length STK36 (M1 to T271 residues) expressed in bacterial expression system assessed as residual binding level at 1 uM by Kinomescan method relative to control
[20] = target: Death-associated protein kinase 2 (Homo sapiens) (UniProt Q9UIK4); experiment: Binding affinity to wild-type human full length DAPK2 (M1 to S370 residues) expressed in bacterial expression system assessed as residual binding level at 1 uM by Kinomescan method relative to control
Outline: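 KINOMEscan competition binding against 468 purified kinases/mutants, test compound at 1 µM; residual binding relative to control.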

[21] = Apparent volume of distribution in Sprague-Dawley rat at 1 mg/kg, iv; format: ADME, organism-based; details: in vivo, read-out: Vz
[22] = target: Mitogen-activated protein kinase kinase kinase 7 (Homo sapiens) (UniProt O43318); experiment: Binding affinity to wild-type human partial length TAK1 (M1 to Q303 residues) expressed in mammalian expression system assessed as residual binding level at 1 uM by Kinomescan method relative to control; outline: as §3

Ephrin type-A receptor 7 (Homo sapiens), sequence (Q15375 28-998 limits assumed): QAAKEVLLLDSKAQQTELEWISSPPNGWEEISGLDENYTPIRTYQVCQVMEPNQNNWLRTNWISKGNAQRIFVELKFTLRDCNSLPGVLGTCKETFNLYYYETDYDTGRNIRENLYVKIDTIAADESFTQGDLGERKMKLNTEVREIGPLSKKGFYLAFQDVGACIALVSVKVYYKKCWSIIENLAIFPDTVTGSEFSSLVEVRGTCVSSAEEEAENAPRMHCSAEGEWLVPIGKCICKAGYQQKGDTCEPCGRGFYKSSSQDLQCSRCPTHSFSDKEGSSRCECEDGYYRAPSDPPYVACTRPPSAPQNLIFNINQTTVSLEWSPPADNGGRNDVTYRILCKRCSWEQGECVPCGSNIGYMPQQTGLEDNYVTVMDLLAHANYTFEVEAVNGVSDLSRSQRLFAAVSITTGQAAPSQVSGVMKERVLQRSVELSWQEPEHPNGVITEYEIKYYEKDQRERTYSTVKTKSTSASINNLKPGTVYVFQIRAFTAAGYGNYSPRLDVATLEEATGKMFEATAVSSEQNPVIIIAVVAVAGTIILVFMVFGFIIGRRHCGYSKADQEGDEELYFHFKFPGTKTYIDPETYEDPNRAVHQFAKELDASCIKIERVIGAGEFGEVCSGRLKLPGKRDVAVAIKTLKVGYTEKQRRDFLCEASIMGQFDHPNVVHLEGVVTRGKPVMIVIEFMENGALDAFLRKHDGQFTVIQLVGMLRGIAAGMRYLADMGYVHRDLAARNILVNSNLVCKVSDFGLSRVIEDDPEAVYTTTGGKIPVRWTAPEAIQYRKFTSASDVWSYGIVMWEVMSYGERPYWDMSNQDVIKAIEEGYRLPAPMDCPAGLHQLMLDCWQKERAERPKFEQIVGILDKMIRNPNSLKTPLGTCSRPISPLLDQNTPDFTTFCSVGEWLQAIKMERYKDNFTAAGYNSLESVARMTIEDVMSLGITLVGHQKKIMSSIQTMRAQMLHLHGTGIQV
Death-associated protein kinase 1 (Homo sapiens), sequence (P53355 whole entry, looked up, the tested form may be a part, canonical isoform): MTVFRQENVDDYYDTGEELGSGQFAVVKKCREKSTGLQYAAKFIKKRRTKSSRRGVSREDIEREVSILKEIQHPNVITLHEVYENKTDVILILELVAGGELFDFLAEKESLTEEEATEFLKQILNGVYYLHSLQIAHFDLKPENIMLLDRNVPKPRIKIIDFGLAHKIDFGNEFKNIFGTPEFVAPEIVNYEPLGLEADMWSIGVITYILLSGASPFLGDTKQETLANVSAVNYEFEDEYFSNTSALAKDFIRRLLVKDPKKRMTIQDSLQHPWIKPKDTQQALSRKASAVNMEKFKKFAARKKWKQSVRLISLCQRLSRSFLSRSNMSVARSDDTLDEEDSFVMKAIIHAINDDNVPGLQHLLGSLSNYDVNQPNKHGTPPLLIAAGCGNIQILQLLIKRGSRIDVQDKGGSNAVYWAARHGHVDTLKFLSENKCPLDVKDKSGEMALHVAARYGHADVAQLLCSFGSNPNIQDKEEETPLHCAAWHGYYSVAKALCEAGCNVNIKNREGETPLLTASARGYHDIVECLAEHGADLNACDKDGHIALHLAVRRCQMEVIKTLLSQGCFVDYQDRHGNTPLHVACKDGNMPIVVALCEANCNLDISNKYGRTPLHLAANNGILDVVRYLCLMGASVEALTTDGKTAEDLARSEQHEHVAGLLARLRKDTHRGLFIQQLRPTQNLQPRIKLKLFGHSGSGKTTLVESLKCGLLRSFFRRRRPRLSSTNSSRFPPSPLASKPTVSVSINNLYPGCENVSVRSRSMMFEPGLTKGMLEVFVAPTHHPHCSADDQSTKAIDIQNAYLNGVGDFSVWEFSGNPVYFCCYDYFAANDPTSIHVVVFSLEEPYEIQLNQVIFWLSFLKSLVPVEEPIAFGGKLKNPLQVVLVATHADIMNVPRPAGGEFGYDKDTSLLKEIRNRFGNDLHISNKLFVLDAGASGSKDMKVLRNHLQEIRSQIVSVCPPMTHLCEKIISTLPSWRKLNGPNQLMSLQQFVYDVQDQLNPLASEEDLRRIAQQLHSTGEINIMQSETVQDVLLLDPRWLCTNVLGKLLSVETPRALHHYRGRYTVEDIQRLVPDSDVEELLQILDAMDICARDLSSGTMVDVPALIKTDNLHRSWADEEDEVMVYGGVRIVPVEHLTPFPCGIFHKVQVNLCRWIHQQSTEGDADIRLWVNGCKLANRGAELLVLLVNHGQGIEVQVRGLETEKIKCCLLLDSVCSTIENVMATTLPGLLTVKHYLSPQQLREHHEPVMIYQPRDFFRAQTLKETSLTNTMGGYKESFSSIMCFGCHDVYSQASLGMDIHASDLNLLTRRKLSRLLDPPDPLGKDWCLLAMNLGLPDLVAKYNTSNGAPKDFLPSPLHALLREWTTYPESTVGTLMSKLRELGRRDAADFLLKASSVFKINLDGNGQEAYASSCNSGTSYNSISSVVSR
Cyclin-dependent kinase-like 1 (Homo sapiens), sequence (Q00532 whole entry, the tested form may be a part): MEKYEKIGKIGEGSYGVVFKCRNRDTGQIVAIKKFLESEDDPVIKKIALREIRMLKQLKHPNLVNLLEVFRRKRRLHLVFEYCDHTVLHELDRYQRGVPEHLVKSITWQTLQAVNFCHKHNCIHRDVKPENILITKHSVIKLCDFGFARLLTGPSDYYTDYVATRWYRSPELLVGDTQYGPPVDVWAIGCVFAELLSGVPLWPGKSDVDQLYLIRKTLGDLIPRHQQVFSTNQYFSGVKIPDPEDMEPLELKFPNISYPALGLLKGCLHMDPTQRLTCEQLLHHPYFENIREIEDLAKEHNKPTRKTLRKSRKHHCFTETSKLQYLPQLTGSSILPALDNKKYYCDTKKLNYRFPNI
Rho-associated protein kinase 2 (Homo sapiens), sequence (O75116 whole entry, looked up, the tested form may be a part): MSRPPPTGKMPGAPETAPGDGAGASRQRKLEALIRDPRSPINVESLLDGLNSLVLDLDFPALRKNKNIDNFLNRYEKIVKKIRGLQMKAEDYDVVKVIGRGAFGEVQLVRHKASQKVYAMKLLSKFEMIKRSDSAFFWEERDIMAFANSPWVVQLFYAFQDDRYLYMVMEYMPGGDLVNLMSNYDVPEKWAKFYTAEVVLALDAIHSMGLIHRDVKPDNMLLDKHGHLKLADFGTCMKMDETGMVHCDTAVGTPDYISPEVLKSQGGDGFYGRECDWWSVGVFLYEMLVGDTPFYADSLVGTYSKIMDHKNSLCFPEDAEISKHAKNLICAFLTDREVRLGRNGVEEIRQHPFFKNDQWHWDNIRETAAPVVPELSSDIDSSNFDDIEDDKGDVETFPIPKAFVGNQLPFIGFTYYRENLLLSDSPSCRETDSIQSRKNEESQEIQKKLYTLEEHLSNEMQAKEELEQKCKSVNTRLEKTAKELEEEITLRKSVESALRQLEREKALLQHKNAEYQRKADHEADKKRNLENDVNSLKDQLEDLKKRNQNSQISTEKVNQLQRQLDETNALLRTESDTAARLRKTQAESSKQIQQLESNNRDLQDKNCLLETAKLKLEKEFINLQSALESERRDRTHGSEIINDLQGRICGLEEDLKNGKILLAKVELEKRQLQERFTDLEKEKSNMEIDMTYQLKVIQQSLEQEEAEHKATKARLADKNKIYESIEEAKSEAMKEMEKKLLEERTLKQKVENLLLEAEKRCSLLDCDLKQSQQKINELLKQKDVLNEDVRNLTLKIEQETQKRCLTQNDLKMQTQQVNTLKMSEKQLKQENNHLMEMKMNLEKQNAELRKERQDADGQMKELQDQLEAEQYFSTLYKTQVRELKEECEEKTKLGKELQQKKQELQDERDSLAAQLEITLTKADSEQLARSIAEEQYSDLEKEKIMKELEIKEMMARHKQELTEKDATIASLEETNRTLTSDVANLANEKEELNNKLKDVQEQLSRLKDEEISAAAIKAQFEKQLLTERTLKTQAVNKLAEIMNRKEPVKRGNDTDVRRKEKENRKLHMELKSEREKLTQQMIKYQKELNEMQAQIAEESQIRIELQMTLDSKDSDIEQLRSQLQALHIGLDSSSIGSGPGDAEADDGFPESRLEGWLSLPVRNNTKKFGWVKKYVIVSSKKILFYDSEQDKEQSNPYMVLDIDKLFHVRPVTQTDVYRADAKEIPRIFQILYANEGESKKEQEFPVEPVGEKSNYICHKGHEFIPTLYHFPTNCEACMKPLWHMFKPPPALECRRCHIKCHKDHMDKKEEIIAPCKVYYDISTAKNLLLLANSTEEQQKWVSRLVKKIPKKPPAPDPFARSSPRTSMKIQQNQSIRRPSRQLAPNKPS
Death-associated protein kinase 2 (Homo sapiens), sequence (Q9UIK4 whole entry, looked up, the tested form may be a part): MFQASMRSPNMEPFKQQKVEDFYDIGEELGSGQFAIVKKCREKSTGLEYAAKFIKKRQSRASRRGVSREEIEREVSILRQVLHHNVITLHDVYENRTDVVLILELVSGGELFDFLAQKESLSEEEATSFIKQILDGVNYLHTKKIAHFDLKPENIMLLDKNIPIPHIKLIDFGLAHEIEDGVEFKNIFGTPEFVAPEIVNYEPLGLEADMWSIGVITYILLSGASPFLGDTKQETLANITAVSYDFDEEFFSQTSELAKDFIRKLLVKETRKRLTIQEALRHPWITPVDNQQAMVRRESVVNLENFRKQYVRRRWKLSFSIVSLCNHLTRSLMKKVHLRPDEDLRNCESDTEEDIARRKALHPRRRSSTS
Testis-specific serine/threonine-protein kinase 1 (Homo sapiens), sequence (Q9BXA7 whole entry, the tested form may be a part): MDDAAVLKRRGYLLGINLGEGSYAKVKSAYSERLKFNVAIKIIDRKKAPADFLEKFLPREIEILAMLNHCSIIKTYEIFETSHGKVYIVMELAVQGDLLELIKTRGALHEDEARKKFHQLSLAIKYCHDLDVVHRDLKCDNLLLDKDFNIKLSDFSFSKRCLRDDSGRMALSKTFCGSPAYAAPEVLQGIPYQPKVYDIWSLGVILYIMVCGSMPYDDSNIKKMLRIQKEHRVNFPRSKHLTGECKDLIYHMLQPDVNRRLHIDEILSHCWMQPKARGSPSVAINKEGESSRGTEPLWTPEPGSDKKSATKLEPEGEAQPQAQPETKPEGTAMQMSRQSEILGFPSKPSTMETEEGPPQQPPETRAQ

Question: Which Activity [1] does the source give for Cc1ccc(NC(=O)c2ccc(CN(CCN(C)C)C(=O)c3cccnc3)cc2)cc1Nc1nccc(-c2cccnc2)n1 here?
Answer: Its Activity is 85%.

Question: What about the Activity [2] of the same compound?
Answer: Its Activity is 80%.

Question: What about the Activity [3] of the same compound?
Answer: The Activity was 99%.

Question: And the Activity [4]?
Answer: The Activity was 85%.

Question: What about the Activity [5] of the same compound?
Answer: Its Activity is 87%.

Question: What about the Activity [6] of the same compound?
Answer: Its Activity is 95%.

Question: What about the Activity [7] of the same compound?
Answer: Its Activity is 96%.

Question: And the Activity [8]?
Answer: The Activity was 63%.

Question: What about the Activity [9] of the same compound?
Answer: The Activity was 100%.

Question: What about the Activity [10] of the same compound?
Answer: Its Activity is 73%.

Question: And the Activity [11]?
Answer: Its Activity is 95%.

Question: And the Activity [12]?
Answer: The Activity was 100%.

Question: And the Activity [13]?
Answer: The Activity was 100%.

Question: And the Activity [14]?
Answer: The Activity was 82%.

Question: And the Activity [15]?
Answer: The Activity was 89%.

Question: And the Activity [16]?
Answer: Its Activity is 100%.

Question: What about the Activity [17] of the same compound?
Answer: The Activity was 100%.

Question: And the Activity [18]?
Answer: Its Activity is 82%.

Question: What about the Activity [19] of the same compound?
Answer: The Activity was 97%.

Question: What about the Activity [20] of the same compound?
Answer: Its Activity is 94%.

Question: And the Vd [21]?
Answer: The Vd was 5.98 L/kg.

Question: And the Activity [22]?
Answer: The Activity was 92%.
